Converted amounts (≈) assume the structure as drawn. The source made the active and inactive calls. No cut-off for these calls is given here.
Experiments:
[1] = system: 3T3-L1; test: Inhibition of mouse 3T3-L1 cell differentiation at 2 uM
[2] = system: 3T3-L1 (Mus musculus); test: Inhibition of [1-14C]sodium acetate uptake in mouse 3T3-L1 cells at 2 uM
[3] = system: 3T3-L1; test: Inhibition of mouse 3T3-L1 cell differentiation by oil-red O staining method; assay type: functional
In short: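 Insulin-induced differentiation of 3T3-L1 pre-adipocytes into adipocytes; reduction in oil-red O stained cells judged under a microscope to give minimal inhibitory concentration.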

[4] = target: T1, Peroxisome proliferator-activated receptor gamma (Homo sapiens) (UniProt P37231); test: Antagonist activity at pioglitazone-stimulated PPARgamma transcriptional activity in U2OS cells at 1 uM; assay type: functional, cell-based
T1 sequence (whole entry): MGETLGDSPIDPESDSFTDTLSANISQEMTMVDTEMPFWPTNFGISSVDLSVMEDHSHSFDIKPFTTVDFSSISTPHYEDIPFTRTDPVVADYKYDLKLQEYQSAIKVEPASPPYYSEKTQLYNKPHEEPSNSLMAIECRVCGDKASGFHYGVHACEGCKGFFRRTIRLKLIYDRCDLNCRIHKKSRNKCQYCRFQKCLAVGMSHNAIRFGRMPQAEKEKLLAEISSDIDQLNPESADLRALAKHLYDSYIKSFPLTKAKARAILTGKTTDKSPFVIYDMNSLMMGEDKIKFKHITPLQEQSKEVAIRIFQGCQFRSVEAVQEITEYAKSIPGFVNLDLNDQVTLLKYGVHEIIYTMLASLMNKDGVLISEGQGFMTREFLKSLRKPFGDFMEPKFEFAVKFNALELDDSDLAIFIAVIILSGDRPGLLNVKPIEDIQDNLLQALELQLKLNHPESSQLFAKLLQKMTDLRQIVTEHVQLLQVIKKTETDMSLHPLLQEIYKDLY
In short: (§1)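 U2OS cells transfected with PPARγ expression plasmid, matching reporter plasmid and pCMV-β-galactosidase as internal control; reporter transcriptional activity measured with or without 1 μM pioglitazone stimulation; means of triplicate cultures.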

[5] = system: 3T3-L1; test: Inhibition of mouse 3T3-L1 cell differentiation assessed as minimal effective concentration by oil-red O staining method
[6] = target: T2, Peroxisome proliferator-activated receptor gamma (Homo sapiens, UniProt P37231); test: Binding affinity to PPARgamma
T2 sequence (P37231 whole entry): T1 sequence (whole entry)

[7] = system: 3T3-L1; test: Stimulation of mouse 3T3-L1 cells differentiation at 2 to 4 uM in presence of guanosine; assay type: functional, cell-based
In short: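 3T3-L1 cells with 50 μM guanosine added to suppress IMPDH-related effects; adipocyte differentiation stimulation examined at 2–4 μM.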

[8] = target: T1, Peroxisome proliferator-activated receptor gamma (Homo sapiens); test: Activation of PPARgamma transcriptional activity in U20S cells at 0.01 to 1 uM; assay type: functional, cell-based; conditions: U2OS
In short: as §1

Row | Structure (SMILES) | Activity [1] | further results
1 | COC(=O)CC/C(C)=C/Cc1c(OC)c(C)c2c(c1OS(=O)(=O)c1ccc(C)cc1)C(=O)OC2 | inactive | 
2 | CCOC(=O)COc1c(C)c2c(c(OCOCCOC)c1C/C=C(\C)CCC(=O)OC)C(=O)OC2 | inactive | 
3 | CCOC(=O)COc1c(C)c2c(c(O)c1C/C=C(\C)CCC(=O)OC)C(=O)OC2 | inactive | inhibition [2]: 0%
4 | COCCOCOc1c(C/C=C(\C)CCC(=O)OC)c(OC(=O)c2ccncc2)c(C)c2c1C(=O)OC2 | inactive | 
5 | C/C=C/C1=CC(=O)[C@@H](O)[C@@H]1O [TERREIN] |  | MIC [3]: 81 µM (≈ 12.5 µg/mL)
6 | COC(=O)CC/C(C)=C/Cc1c(OC)c(C)c2c(c1OC)C(=O)OC2 | inactive | 
7 | C/C(=C\Cc1c(O)c(C)c2c(c1O)C(=O)OC2)CCC(=O)O | inactive | 
8 | COCCOCOc1c(C/C=C(\C)CCC(=O)OC)c(O)c(C)c2c1C(=O)OC2 | inactive | inhibition [2]: 10%
9 | COC(=O)CC/C(C)=C/Cc1c(O)c2c(c(C)c1OC(=O)c1ccncc1)COC2=O | inactive | inhibition [2]: 3%
10 | COC(=O)CC/C(C)=C/Cc1c(O)c(C)c2c(c1O)C(=O)OC2 | inactive | 
11 | COC(=O)CC/C(C)=C/Cc1c(O)c2c(c(C)c1OC)COC2=O | Active | Activity [4]: Active
12 | COCCOCOc1c(C/C=C(\C)CCC(=O)OC)c(OC(=O)c2cccnc2)c(C)c2c1C(=O)OC2 | inactive | 
13 | COC(=O)CC/C(C)=C/Cc1c(O)c(C)c2c(c1OS(=O)(=O)c1ccc(C)cc1)C(=O)OC2 | inactive | 
14 | COC(=O)CC/C(C)=C/Cc1c(O)c2c(c(C)c1OC(=O)c1cccnc1)COC2=O | inactive | 
15 | COc1c(C)c2c(c(OC)c1C/C=C(\C)CCC(=O)O)C(=O)OC2 | inactive | 
16 | COc1c(C)c2c(c(OC(C)=O)c1C/C=C(\C)CCC(=O)O)C(=O)OC2 | Active | Activity [4]: Active; inhibition [2]: 86%
17 | COc1c(C)c2c(c(O)c1C/C=C(\C)CCC(=O)O)C(=O)OC2 [MYCOPHENOLIC ACID] | Active | Activity [5]: 0.2 µM; Kd [6]: 110 µM; Activity [4]: Active; Activity [7]: Active; Activity [8]: Active
